# TRPC6 inh: mouse TRPC6 channel inhibitors, primary screen, cell-based, HEK293, membrane potential dye; Short transient receptor potential channel 6 (Mus musculus), Q61143; hit rate 1.1% among 310,000; ACh-evoked depolarization; active compounds read low; B-score at 10 µM;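 active means B-score under library mean minus 3 SD, initial fluorescence not abnormally high, positive integrated signal ratio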;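 further: B-score derived from integrated fluorescence ratio over the kinetic read; more negative B-score means stronger inhibition of depolarization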
# Target sequence (Q61143 whole entry, looked up): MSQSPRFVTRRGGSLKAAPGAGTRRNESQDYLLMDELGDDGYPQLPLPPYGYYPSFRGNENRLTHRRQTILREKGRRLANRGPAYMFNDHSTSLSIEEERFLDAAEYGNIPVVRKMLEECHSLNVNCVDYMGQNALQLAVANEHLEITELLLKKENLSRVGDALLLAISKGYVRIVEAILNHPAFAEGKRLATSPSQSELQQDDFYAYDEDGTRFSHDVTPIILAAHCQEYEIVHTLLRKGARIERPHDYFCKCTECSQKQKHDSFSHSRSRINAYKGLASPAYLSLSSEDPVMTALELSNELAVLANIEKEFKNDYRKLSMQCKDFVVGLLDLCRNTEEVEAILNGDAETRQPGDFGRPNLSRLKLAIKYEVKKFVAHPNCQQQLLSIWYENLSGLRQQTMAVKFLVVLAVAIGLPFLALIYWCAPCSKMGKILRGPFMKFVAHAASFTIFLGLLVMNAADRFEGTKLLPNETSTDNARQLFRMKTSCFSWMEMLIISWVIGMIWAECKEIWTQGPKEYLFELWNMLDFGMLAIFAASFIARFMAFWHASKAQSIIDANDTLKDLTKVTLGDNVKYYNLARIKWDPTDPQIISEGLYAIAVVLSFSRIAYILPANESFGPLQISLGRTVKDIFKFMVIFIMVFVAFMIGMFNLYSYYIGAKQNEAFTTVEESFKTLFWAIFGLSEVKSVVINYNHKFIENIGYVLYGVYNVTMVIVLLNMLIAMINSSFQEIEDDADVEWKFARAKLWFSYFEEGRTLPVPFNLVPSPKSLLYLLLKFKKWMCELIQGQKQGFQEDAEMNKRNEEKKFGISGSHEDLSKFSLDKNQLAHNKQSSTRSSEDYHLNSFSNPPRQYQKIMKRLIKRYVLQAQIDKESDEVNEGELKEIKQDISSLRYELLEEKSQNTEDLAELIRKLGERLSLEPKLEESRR
# TRPC4 block: inhibitors of mouse TRPC4 channel, primary screen, Fluo4 calcium, HEK293 TRPC4beta/mu-opioid cells; DAMGO-evoked Fluo4 calcium flux; active compounds read low; B-score at 10 µM; hit rate 0.39% among 300,000; AID 2247, 2010;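 active means B-score over 3 SD under the library average, no early fluorescence shift, positive overall ratio signal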
#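 Test system – stable TRPC4beta/mu-opioid receptor HEK293 cells · Probe or stimulus – DAMGO, a submaximal dose followed by a maximal one · Dosing – one concentration per compound · Signal – Fluo4 calcium fluorescence by kinetic imaging, 5 s 1 Hz baseline · Evaluation – per-well B score of integrated baseline-normalized Fluo4 ratio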
# TRPC4 act: activators of mouse TRPC4 channel, primary screen, Fluo4 calcium, HEK293 TRPC4beta/mu-opioid cells. Fluo4 calcium fluorescence; active compounds read high. Short transient receptor potential channel 4 (Mus musculus), Q9QUQ5. B-score at 10 µM. hit rate 0.49% among 310,000. AID 2237, 2010;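 active means B-score above 5 SD of library B-scores, and initial fluorescence ratio not above library mean plus 5 SD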;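 further: positive B-score marks a calcium rise read as TRPC4 activation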
#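 system = HEK293 cells stably co-expressing mouse TRPC4beta and mu-opioid receptor | schedule = Fluo4 dye loading 45 min at room temperature, 110 s recording | measure = B-scored integrated calcium fluorescence ratio | signal = Fluo4 calcium-sensitive dye fluorescence, kinetic, 1 Hz baseline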
# TRPC4 PAM: positive allosteric modulators of TRPC4, primary screen, cell-based, mouse TRPC4beta, HEK293 mu-opioid, Fluo-4 calcium; Short transient receptor potential channel 4 (Mus musculus), Q9QUQ5; hit rate 0.42% among 310,000; DAMGO EC20, Fluo-4 Ca2+ flux; active compounds read high; B-score at 10 µM;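 active means B-score of calcium response area above 5 SD of library B-scores, with initial fluorescence ratio within 5 SD of library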;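 further: B-score of integrated fluorescence ratio over time as area under calcium response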
# TRPC6 activator: mouse TRPC6 channel activators, primary screen, cell-based, HEK293, membrane potential dye; Short transient receptor potential channel 6 (Mus musculus), Q61143; HEK293-TRPC6 membrane potential dye fluorescence; active compounds read high; B-score at 10 µM; hit rate 0.13% among 310,000;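 active means B-score of the integrated fluorescence ratio above library mean plus 3 SD, and starting fluorescence ratio within library mean plus 5 SD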;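 further: higher score means more depolarization so channel activation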
# TRPC4 spec 2: second check of whether TRPC6 inhibitors also affect mouse TRPC4; shares compounds with TRPC6 inh; HEK293 TRPC4/MOR, membrane potential dye fluorescence; channel activated by saturating DAMGO dose; inhibition, % at 10 µM; hit rate 42% among 920;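 active means compounds whose fluorescence signal differed from control wells by over 3 SD, either direction, in both duplicate plates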
# TRPC4 spec: mouse TRPC4 modulation by TRPC6 hits, confirmation, selectivity assay for TRPC6 inhibitor project, cell-based, HEK293 TRPC4/mu-opioid, membrane potential dye. shares compounds with TRPC6 inh. membrane potential fluorescence. activity change, negative = inhibition, % at 10 µM. hit rate 61% among 920;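 active means rise or fall in signal beyond 3 SD of buffer-only wells in both replicate plates, either sign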;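 further: integrated kinetic ratio of fluorescence range over baseline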
# HEK293 MPD ctr 2-1: nonspecific membrane potential effects, parental HEK293, confirmation, counter-screen for TRPC6 inhibitor project, cell-based, second counter screen; shares compounds with TRPC6 inh; parental HEK293 membrane potential dye fluorescence; maximal acetylcholine challenge after compound addition; signal change vs control, % at 10 µM; hit rate 31% among 920;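 active means membrane potential signal moving either way by over 3 SD of the maximum-effect control, in both duplicate plates, meaning non-specific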
# HEK293 MPD ctr-1: membrane potential modulation in parental HEK293, confirmation, counter-screen for TRPC6 inhibitor project, cell-based; shares compounds with TRPC6 inh; parental HEK293 membrane potential dye fluorescence; membrane potential signal change, % at 10 µM; hit rate 60% among 920;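 active means membrane potential signal shifting up or down by more than 3 SD of buffer-only wells, on both duplicate plates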
# HEK293 MPD ctr-2: parental HEK293 membrane potential modulation, confirmation, counter-screen for TRPC6 modulator project, cell-based | shares compounds with TRPC6 inh | membrane potential dye fluorescence | membrane potential signal change, % at 10 µM | hit rate 51% among 2,400 | AID 488924, 2010;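 active means membrane potential signal moves up or down beyond 5 SD from buffer-only wells, on both duplicate plates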
# HEK293 MPD ctr 2-2: second check of TRPC6 modulator effects in parental HEK293 cells; shares compounds with TRPC6 inh; membrane potential dye fluorescence; after compound, maximal acetylcholine stimulation; inhibition, % at 10 µM; hit rate 14% among 2,400; AID 488926;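 active means membrane potential signal drops by more than 5 SD from the mean control signal, in both duplicate plates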;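 further: plate controls were acetylcholine ECmax control wells for no effect and buffer only wells for full effect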
# TRPC4 ctr mod: TRPC4 modulation by TRPC6 hit compounds, confirmation, selectivity assay for TRPC6 modulator project, cell-based, HEK293 TRPC4/mu-opioid, membrane potential dye, mouse; AID 488927, 2010; shares compounds with TRPC6 inh; membrane potential fluorescence; hit rate 69% among 2,400; percent change from control (negative = decrease, positive = increase), % at 10 µM;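 active means membrane potential signal moved up or down beyond 5 SD of buffer control wells, in both duplicate plates, actives on both sides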;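 further: plate controls were assay buffer wells for no effect and DAMGO maximal-effect wells for full effect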
# TRPC4 ctr inh 2: mouse TRPC4 off-target activity of TRPC6 modulators, second screen. shares compounds with TRPC6 inh. AID 488928. HEK293 TRPC4/mu-opioid, membrane potential dye fluorescence; stimulated with maximal-effect DAMGO. inhibition, % at 10 µM. hit rate 55% among 2,400;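 active means drop in membrane potential signal beyond 5 SD of the control wells in both duplicate plates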;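 further: TRPC4 counter screen for TRPC6 hits run under conditions tuned for TRPC6 not TRPC4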
# TRPC6 block conf: mouse TRPC6 channel inhibitors, confirmation, HEK293 cells, membrane potential dye, duplicate; hit rate 43% among 3,300; inhibition, % at 10 µM; shares compounds with TRPC6 inh; ACh-evoked depolarization;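 active means fluorescence ratio falls more than 5 SD below the full-stimulation control mean, in both duplicate runs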;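 further: integrated fluorescence ratio of peak minus minimum over baseline after agonist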
# TRPC6 act conf: mouse TRPC6 channel activators, confirmation, HEK293 cells, membrane potential dye, duplicate; shares compounds with TRPC6 inh; HEK293-TRPC6 membrane potential dye fluorescence, FDSS; activation, % at 10 µM; hit rate 11% among 2,800; AID 488961, 2010;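 active means ratio signal rise beyond 5 SD above unstimulated control wells' mean, seen in both duplicate runs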;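 further: plate controls were buffer EC0 wells for no effect and acetylcholine ECmax response for full effect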
# Numbers without * were called inactive; i = inactive; nt = not tested or not shown. This is a sample that favours compounds with a hit; in the whole collection about 2.3% have one here.
SMILES,TRPC6 inh,TRPC4 block,TRPC4 act,TRPC4 PAM,TRPC6 activator,HEK293 MPD ctr-2,HEK293 MPD ctr 2-2,TRPC4 ctr mod,TRPC4 ctr inh 2,TRPC6 block conf,TRPC6 act conf,others
CCOc1ccc(Cl)cc1/C=N/NC(N)=O,i,i,i,i,i,nt,nt,nt,nt,nt,nt,
CCOC(=O)c1sc2ncnc(N3CCN(C)CC3)c2c1C,-5.5*,i,i,i,i,-118%*,i,-20%*,34%*,i,i,
CSc1cccc(NC(=O)c2cc(S(=O)(=O)N3CCc4ccccc43)cn2C)c1,i,i,i,i,i,nt,nt,nt,nt,nt,nt,
Cc1c(OCC(=O)N(C)C)ccc2c3c(c(=O)oc12)CCCCC3,-11*,i,i,i,i,nt,nt,nt,nt,i,i,TRPC4 spec 2=i;TRPC4 spec=i;HEK293 MPD ctr 2-1=i;HEK293 MPD ctr-1=-0.2%*
COC(=O)c1c(NC(C)=O)sc2c1CCN(Cc1ccccc1)C2,-5.5*,i,i,i,i,-196%*,i,-34%*,37%*,i,i,
CCC(=O)N1CCN(c2ccccc2NC(=S)NC(=O)c2ccco2)CC1,i,i,i,i,i,nt,nt,nt,nt,nt,nt,
CCN1CCCc2cc(CN(CCN3CCOCC3)C(=O)Nc3ccc(C)c(C)c3)ccc21,-5*,i,i,i,i,i,i,i,41%*,i,i,
CCN1C(=O)c2ccccc2S(=O)(=O)c2ccc(C(=O)NCCOC)cc21,i,i,i,i,i,nt,nt,nt,nt,nt,nt,
Oc1ccc(-c2[nH]ncc2-c2ccc(Cl)cc2)c(O)c1,-7.4*,i,i,i,i,-74%*,i,-22%*,79%*,46%*,i,
O=C(O)C1=C[C@@H](C2CCCCC2)C[C@@H](OCc2ccc(CO)cc2)O1,i,i,i,i,i,nt,nt,nt,nt,nt,nt,
CCOCCN1CCN(c2c(C)c(C)nc3cc(-c4cc(OC)cc(OC)c4)nn23)CC1,i,i,i,i,i,nt,nt,nt,nt,nt,nt,
Cn1c(-c2ccc3c(c2)OCO3)cnc1NCc1ccccc1,-5.8*,i,i,i,i,i,i,i,56%*,36%*,i,
Cc1ccc(S(=O)(=O)/N=C2/NC(=O)/C(=C/c3cc([N+](=O)[O-])ccc3O)S2)cc1,i,i,i,i,62*,390%*,i,66%*,i,i,280%*,
CCOC(=O)C1CCN(C(c2cc3c(C)ccc(C)c3[nH]c2=O)c2nnnn2C2CCCCC2)CC1 (stereo not given),i,i,i,i,i,nt,nt,nt,nt,nt,nt,
O=C(C[n+]1ccccc1)c1ccc(-c2ccccc2)cc1,i,i,i,i,i,nt,nt,nt,nt,nt,nt,
CCc1ccc(OCC(=O)NNC(=S)NC(=O)C2CCCCC2)c(Br)c1,i,i,i,i,i,nt,nt,nt,nt,nt,nt,
Cc1ccc(N=Nc2c(=O)[nH]n3c(C)cc(C)nc23)cc1,-6.1*,i,i,14*,i,-134%*,i,-14%*,i,41%*,i,
O=C(c1ccco1)N1CCCC(c2nc3c(nnn3Cc3cccc(Cl)c3)c(=O)[nH]2)C1 (stereo not given),-5.2*,i,i,i,i,i,i,17%*,i,50%*,i,
COc1cc(O)c(C(CCN2CCCC(C)C2)c2ccc3c(c2)OCO3)c(OC)c1 (stereo not given),i,i,i,i,i,nt,nt,nt,nt,nt,nt,
O=C(CC1C(=O)NCCN1Cc1cccc(C(F)(F)F)c1)NCCc1cnccn1 (stereo not given),i,i,i,i,i,nt,nt,nt,nt,nt,nt,
CCn1cc(Cl)c(C(=O)Nc2nc3ccccc3n2CCN2CCCCC2)n1,-8.7*,i,i,i,i,-270%*,74%*,-42%*,66%*,60%*,i,
CCCCn1c(N)c(N(CC)C(=O)c2ccc(C#N)cc2)c(=O)[nH]c1=O,i,i,i,i,i,nt,nt,nt,nt,nt,nt,
O=C(CCC(=O)OCC(=O)c1ccc(C(F)(F)F)cc1)OCC(=O)c1ccc(C(F)(F)F)cc1,i,i,i,i,i,nt,nt,nt,nt,nt,nt,
O=C(NCC(=O)N1CCOCC1)c1ccc(Cl)cc1,-9.1*,i,i,i,i,i,i,i,i,i,i,
COc1cccc(-c2nc(N3CCN(C)CC3)c3ccccc3n2)c1O,-9.9*,i,i,i,i,-218%*,i,-44%*,72%*,52%*,i,

# Screening results deposited in PubChem BioAssay by Johns Hopkins Ion Channel Center.
